Experimental data as given in ChEMBL document CHEMBL4840309, “Nanomolar inhibition of human OGA by 2-acetamido-2-deoxy-d-glucono-1,5-lactone semicarbazone derivatives” (Eur J Med Chem, 2021).

Experiments:
Protein O-GlcNAcase [1] = target: T1, Protein O-GlcNAcase (Homo sapiens, UniProt O60502); assay: Inhibition of OGA (unknown origin) using pNP-O-GlcNAc as substrate assessed as inhibition constant incubated for 30 mins
T1 sequence (O60502 whole entry): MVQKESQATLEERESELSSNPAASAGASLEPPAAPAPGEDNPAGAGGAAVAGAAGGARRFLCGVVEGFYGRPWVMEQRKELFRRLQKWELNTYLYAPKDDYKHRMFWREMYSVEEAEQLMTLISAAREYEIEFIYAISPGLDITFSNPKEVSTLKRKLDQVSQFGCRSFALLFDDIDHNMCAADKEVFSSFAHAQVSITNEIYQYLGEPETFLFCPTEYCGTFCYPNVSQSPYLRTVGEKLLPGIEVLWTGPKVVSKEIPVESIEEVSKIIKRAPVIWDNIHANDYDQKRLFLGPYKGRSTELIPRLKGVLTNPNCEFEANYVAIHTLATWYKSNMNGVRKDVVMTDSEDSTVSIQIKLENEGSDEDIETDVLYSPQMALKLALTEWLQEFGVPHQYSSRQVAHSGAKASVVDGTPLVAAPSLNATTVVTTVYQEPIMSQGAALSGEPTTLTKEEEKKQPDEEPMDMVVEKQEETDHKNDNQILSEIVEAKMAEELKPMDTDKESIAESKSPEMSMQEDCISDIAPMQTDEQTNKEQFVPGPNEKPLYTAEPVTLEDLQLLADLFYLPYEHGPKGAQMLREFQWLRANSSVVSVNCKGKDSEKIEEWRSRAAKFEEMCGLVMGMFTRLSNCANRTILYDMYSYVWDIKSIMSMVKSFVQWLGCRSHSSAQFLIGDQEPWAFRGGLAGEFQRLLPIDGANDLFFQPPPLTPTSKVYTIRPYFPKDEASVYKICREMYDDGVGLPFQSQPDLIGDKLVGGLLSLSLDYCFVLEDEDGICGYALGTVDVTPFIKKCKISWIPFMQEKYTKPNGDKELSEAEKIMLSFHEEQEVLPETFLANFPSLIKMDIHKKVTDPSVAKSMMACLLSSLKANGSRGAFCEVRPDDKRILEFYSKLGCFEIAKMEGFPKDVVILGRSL

Protein O-GlcNAcase [2] = target: T1, Protein O-GlcNAcase; assay: Competitive inhibition of N-terminal His-tagged human OGA using pNP-GlcNAc as chromogenic substrate assessed as inhibition constant by measuring liberation of nitrophenol preincubated with enzyme followed by substrate addition by Dixon plot analysis
Outline: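 His6-tagged full-length human OGA (Rosetta(DE3), Co2+ IMAC), 33 nM. Pre-incubated with inhibitor at 37 °C in 50 mM potassium phosphate, pH 7.5, 1 ml. Started by adding pNP-GlcNAc at three concentrations. Release of p-nitrophenol followed continuously at 400 nm. Initial rates in triplicate; Ki by linear regression of Dixon plots; modality checked by Cornish-Bowden plots.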

HEXA/HEXB [3] = target: T2, HEXA/HEXB (Bos taurus, UniProt Q0V8R6+H7BWW2); assay: Competitive inhibition of cow HexA/HexB (unknown origin) using pNP-GlcNAc as substrate assessed as inhibition constant by measuring liberation of nitrophenol preincubated with enzyme followed by substrate addition by Dixon plot analysis; type: protein
T2 sequence (Q0V8R6 whole entry): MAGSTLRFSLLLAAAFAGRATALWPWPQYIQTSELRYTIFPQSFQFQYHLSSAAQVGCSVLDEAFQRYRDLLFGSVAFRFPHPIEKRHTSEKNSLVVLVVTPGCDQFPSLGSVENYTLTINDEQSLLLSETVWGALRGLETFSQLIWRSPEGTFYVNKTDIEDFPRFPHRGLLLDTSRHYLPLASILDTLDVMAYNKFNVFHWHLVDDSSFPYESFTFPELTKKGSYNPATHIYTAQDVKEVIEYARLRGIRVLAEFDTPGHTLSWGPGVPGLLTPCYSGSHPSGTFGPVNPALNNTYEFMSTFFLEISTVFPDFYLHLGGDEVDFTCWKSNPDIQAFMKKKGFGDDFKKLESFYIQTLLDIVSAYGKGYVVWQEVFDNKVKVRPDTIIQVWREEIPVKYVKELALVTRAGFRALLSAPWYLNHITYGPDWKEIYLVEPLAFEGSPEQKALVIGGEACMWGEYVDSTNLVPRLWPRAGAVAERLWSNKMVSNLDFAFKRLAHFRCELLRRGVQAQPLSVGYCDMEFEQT
T2 sequence (H7BWW2 whole entry): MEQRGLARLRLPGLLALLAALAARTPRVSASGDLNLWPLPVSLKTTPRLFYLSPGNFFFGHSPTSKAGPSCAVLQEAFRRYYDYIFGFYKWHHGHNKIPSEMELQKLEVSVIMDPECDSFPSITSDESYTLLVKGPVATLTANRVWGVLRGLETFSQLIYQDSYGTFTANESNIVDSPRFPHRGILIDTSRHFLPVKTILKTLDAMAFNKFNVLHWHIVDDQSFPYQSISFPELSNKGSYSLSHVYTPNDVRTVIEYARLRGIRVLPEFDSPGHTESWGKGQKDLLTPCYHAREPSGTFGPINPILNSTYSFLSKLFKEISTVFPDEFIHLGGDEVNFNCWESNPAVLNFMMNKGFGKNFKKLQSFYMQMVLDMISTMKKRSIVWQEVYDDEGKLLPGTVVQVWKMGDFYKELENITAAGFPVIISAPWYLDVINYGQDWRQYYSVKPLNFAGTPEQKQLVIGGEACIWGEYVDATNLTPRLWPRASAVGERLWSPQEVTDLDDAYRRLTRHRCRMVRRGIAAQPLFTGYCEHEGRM

Protein O-GlcNAcase [4] = target: T1, Protein O-GlcNAcase; assay: Competitive inhibition of N-terminal His-tagged human OGA using 4-Mu-GlcNAc as substrate assessed as inhibition constant by measuring liberation of […] preincubated with enzyme followed by substrate addition by Cornish-Bowden method
Outline: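 Full-length long isoform of human OGA with an N-terminal His6 tag, expressed in E. coli Rosetta(DE3) and purified on Co2+ IMAC. 3 nM enzyme was pre-incubated at 37 °C with inhibitor (0–100 nM) in 50 mM potassium phosphate, pH 7.5. Reaction was started with 4-MU-GlcNAc at three levels. Fluorescence (ex 360, em 450) was read every 10 s for 10 min. Triplicates; Ki from Dixon plot; mode by Cornish-Bowden.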

HEXA/HEXB [5] = target: T2, HEXA/HEXB; assay: Inhibition of HexA/HexB (unknown origin); type: protein assay, Homo sapiens

Row | Structure (SMILES) | Ki (Protein O-GlcNAcase [1]) | Ki (Protein O-GlcNAcase [2]) | Ki (HEXA/HEXB [3]) | Ki (Protein O-GlcNAcase [4]) | Ki (HEXA/HEXB [5])
1 | CC(=O)N[C@H]1/C(=N/O)O[C@H](CO)[C@@H](O)[C@@H]1O | 1600 nM | – | – | – | –
2 | CC(=O)N[C@H]1/C(=N/NC(=S)Nc2ccccc2)O[C@H](CO)[C@@H](O)[C@@H]1O | – | 27000 nM | 30000 nM | – | –
3 | COc1ccc(NC(=O)N/N=C2\O[C@H](CO)[C@@H](O)[C@H](O)[C@H]2NC(C)=O)cc1 | – | 270 nM | 413 nM | – | –
4 | CC(=O)N[C@H]1/C(=N/NC(=O)Nc2ccc3ccccc3c2)O[C@H](CO)[C@@H](O)[C@@H]1O | – | – | 47 nM | 36 nM | –
5 | CC(=O)N[C@H]1/C(=N/NC(=O)Nc2ccccc2)O[C@H](CO)[C@@H](O)[C@@H]1O | – | 190 nM | 205 nM | – | 130 nM
6 | CC(=O)N[C@H]1/C(=N/NC(=O)Nc2cccc3ccccc23)O[C@H](CO)[C@@H](O)[C@@H]1O | – | 506 nM | 154 nM | – | –
7 | CC(=O)N[C@H]1/C(=N/NC(=O)Nc2ccc(Cl)cc2)O[C@H](CO)[C@@H](O)[C@@H]1O | – | – | 170 nM | 83 nM | –
8 | CC(=O)N[C@H]1/C(=N/NC(=O)Nc2ccc(C(F)(F)F)cc2)O[C@H](CO)[C@@H](O)[C@@H]1O | – | 167 nM | 125 nM | – | –
9 | CC(=O)N[C@H]1/C(=N/NC(=O)Nc2ccc(C)cc2)O[C@H](CO)[C@@H](O)[C@@H]1O | – | 155 nM | 332 nM | – | –
